Test results as given in ChEMBL document CHEMBL1123134, “Diterpenoid sweeteners. Synthesis and sensory evaluation of stevioside analogues with improved organoleptic properties” (1985).

Columns and labels:
Type in all cases: functional
[1] = species: Homo sapiens; experiment: Sensory evaluation was done for sweetness at a concentration of 250 p.p.m. against compound potency calculated on weight basis.
Procedure, shortened: (§1)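 Sweetness tasted in solutions held near pH ~7, so carboxylic acids are ionized. Potency is reported two ways: on a weight basis (Pw) and on a molar basis (Pm).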

[2] = species: Homo sapiens; experiment: Sensory evaluation was done for sweetness at a concentration of 250 p.p.m. against compound potency calculated on a molar basis.; procedure, shortened: as §1
[3] = species: Homo sapiens; experiment: Sensory evaluation was done at a concentration of 250 p.p.m. against other properties.
Procedure, shortened: (§2)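 Aqueous sample solutions were tasted at about pH 7, so carboxylic acids were in ionized form.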

[4] = species: Homo sapiens; experiment: Sensory evaluation was done at a concentration of 250 p.p.m. against property of bitterness.; procedure, shortened: as §2
[5] = species: Homo sapiens; experiment: Sensory evaluation was done for sweetness at a concentration of 250 p.p.m. against sample intensity relative to 10% sucrose.; procedure, shortened: as §1
[6] = species: Homo sapiens; experiment: Sensory evaluation was done at a concentration of 250 p.p.m. against property of sweetness.; procedure, shortened: as §2
[7] = species: Homo sapiens; experiment: Sensory evaluation was done for sweetness at a concentration of 100000 p.p.m. against compound potency calculated on weight basis.
Procedure, shortened: (§3)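 Solutions were tasted at about pH 7. Sweetness potency was expressed two ways: Pw, calculated on a weight basis, and Pm, calculated on a molar basis.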

[8] = species: Homo sapiens; experiment: Sensory evaluation was done for sweetness at a concentration of 100000 p.p.m. against compound potency calculated on a molar basis.; procedure, shortened: as §3
[9] = species: Homo sapiens; experiment: Sensory evaluation was done at a concentration of 100000 p.p.m. against other properties.; procedure, shortened: as §2
[10] = species: Homo sapiens; experiment: Sensory evaluation was done at a concentration of 100000 p.p.m. against property of bitterness.; procedure, shortened: as §2
[11] = species: Homo sapiens; experiment: Sensory evaluation was done at a concentration of 100000 p.p.m. against property of sweetness.; procedure, shortened: as §2
[12] = species: Homo sapiens; experiment: Sensory evaluation was done for sweetness at a concentration of 100000 p.p.m. against sample intensity relative to 10% sucrose.; procedure, shortened: as §1

| Compound | Pw [1] | Pm [2] | Sensory evaluation [3] | Sensory evaluation [4] | Ip [5] | Sensory evaluation [6] | Pw [7] | Pm [8] | Sensory evaluation [9] | Sensory evaluation [10] | Sensory evaluation [11] | Ip [12] |
| --- | --- | --- | --- | --- | --- | --- | --- | --- | --- | --- | --- | --- |
| COc1ccc(CCC(=O)c2c(O)cc(O[C@@H]3O[C@H](CO)[C@@H](O)[C@H](O)[C@H]3O[C@@H]3O[C@@H](C)[C@H](O)[C@@H](O)[C@H]3O)cc2O)cc1O [NEOHESPERIDIN DIHYDROCHALCONE] | 480 | 860 | 16 | 3 | 1.2 | 81 |  |  |  |  |  |  |
| OC[C@H]1O[C@@](CO)(O[C@H]2O[C@H](CO)[C@@H](O)[C@H](O)[C@H]2O)[C@@H](O)[C@@H]1O [SUCROSE] |  |  |  |  |  |  | 1 | 1 | 0 | 0 | 100 | 1 |
